Drawing on ChEMBL document CHEMBL1759908, “Design, synthesis and potential 6 Hz psychomotor seizure test activity of some novel 2-(substituted)-3-{[substituted]amino}quinazolin-4(3H)-one” (Eur J Med Chem, 2011), this text covers Activity and logP for 29 compounds.

Active and inactive are the calls of the source.

Broadly, the logP is a log measure of how a compound divides between an organic and an aqueous phase. The low end stands for lower lipophilicity, the high end for higher lipophilicity.

Data set [1] concerns Mus musculus. The data set can be described thus: Anticonvulsant activity in CF1 mouse assessed as protection against 32 mA-current- for 3 secs induced seizure at 100 mg/kg, ip after 1 hr by 6Hz psychomotor seizure test. It is filed as functional. The gist of the method:
(§1)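 Male CF-1 mice (18-25 g) received 100 mg/kg i.p. as a suspension in 0.5% methylcellulose. At 0.25, 0.5, 1.0, 2.0 and 4.0 h, four mice per time point were stimulated through corneal electrodes (32 mA, 3 s, 6 Hz). Mice without psychomotor seizure behaviour were counted as protected. Results are reported as number protected over number tested.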

For data set [2], the system named is Mus musculus. The data set can be described thus: Anticonvulsant activity in CF1 mouse assessed as protection against 32 mA-current- for 3 secs induced seizure at 100 mg/kg, ip after 2 hrs by 6Hz psychomotor seizure test. Format: functional. The gist of the method:
as §1

Data set [3] is described as follows: Lipophilicity, log P of the compound in octanol-phosphate buffer. Format: physicochemical. The procedure, abridged: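 Experimental log P was measured by octanol-phosphate buffer partition. The mixture stood 24 h at room temperature and was then equilibrated 6 h in a separating funnel. Phases were separated and membrane-filtered, and drug in the aqueous phase was quantified by UV spectroscopy.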

Data set [4] concerns Mus musculus. Description: Anticonvulsant activity in CF1 mouse assessed as protection against 32 mA-current- for 3 secs induced seizure at 100 mg/kg, ip after 4 hrs by 6Hz psychomotor seizure test. It is filed as functional, organism-based. Further details: dose 100 mg/kg. The procedure, abridged: as §1
Data set [5] deals with Mus musculus. The data set can be described thus: Anticonvulsant activity in CF1 mouse assessed as protection against 32 mA-current- for 3 secs induced seizure at 100 mg/kg, ip after 0.5 hr by 6Hz psychomotor seizure test. It is filed as functional. The procedure, abridged: as §1
Data set [6] has as its system Mus musculus. Description: Neurotoxicity in CF1 mouse assessed as minimal motor impairment at 100 mg/kg, ip after 1 min by rotarod test. It is filed as toxicity, organism-based. Further details: dose 100 mg/kg, route intraperitoneal. Particulars: in vivo. The gist of the method:
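Neurotoxicity was scored as minimal motor impairment on the rotarod. Male CF-1 mice (18-25 g) received 100 mg/kg i.p. as a 0.5% methylcellulose suspension. Results are given as number toxic over number tested.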
(In general: The rotarod test checks motor coordination on a turning rod.)

In data set [7] the test system is Mus musculus. Description: Anticonvulsant activity in CF1 mouse at 30 to 300 mg/kg, sc after 30 mins by subcutaneous metrazole seizure threshold test. It is filed as functional, organism-based.
For data set [8], the system named is Mus musculus. The data set can be described thus: Anticonvulsant activity in CF1 mouse at 30 to 300 mg/kg, ip by maximal electroshock test. It is filed as functional, organism-based. The gist of the method: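 Male CF-1 mice (18-25 g) were dosed i.p. at 30, 100 and 300 mg/kg (0.5% methylcellulose suspension). Maximal electroshock protection and neurotoxicity were assessed 30 min and 4 h after administration.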
(In general: Protection in the maximal electroshock model is a classic sign of anticonvulsant action.)

The test system of data set [9] is Mus musculus. Description: Anticonvulsant activity in CF1 mouse assessed as protection against 32 mA-current- for 3 secs induced seizure at 100 mg/kg, ip after 0.25 hr by 6Hz psychomotor seizure test. Format: functional. The procedure, abridged: as §1

As to `CCCc1nc2ccccc2c(=O)n1/N=C/c1ccc(Oc2ccc(F)cc2)cc1`, the outcome with Mus musculus [1], in the data set on Mus musculus [2], in the data set on Mus musculus [4] and with Mus musculus [5] was inactive. The compound also gave a logP in [3] of 5.22. Also, the Activity entry in the data set on Mus musculus [6] is listed as “Non-toxic”.

For `O=c1c2ccccc2nc(-c2ccccc2)n1/N=C/c1ccc(Oc2ccc(Cl)cc2)cc1`, the result with Mus musculus [7] and in the data set on Mus musculus [8] was inactive. The logP in [3] stood at 6.38.

Regarding `CCCc1nc2ccccc2c(=O)n1/N=C/c1ccc(Oc2ccc(Cl)c(C)c2)cc1`, the Activity in the data set on Mus musculus [9] (route intraperitoneal) is reported as 50%; in the data set on Mus musculus [6], “Non-toxic”. The same compound yielded a logP in data set [3] of 6.02. Besides, the outcome in the data set with Mus musculus [4] was inactive.

Regarding `Cc1nc2ccccc2c(=O)n1/N=C/c1ccc(Oc2ccc(Br)cc2)cc1`, the result in the data set with Mus musculus [9] and in the data set on Mus musculus [4] was inactive. The lipophilicity (logP) in data set [3] is 4.64. The Activity in the data set with Mus musculus [5] (route intraperitoneal) was 50%; in the data set with Mus musculus [6], “Non-toxic”.

`Cc1nc2ccccc2c(=O)n1/N=C/c1ccc(Oc2ccc3c(c2)OCO3)cc1`: the outcome with Mus musculus [1], in the data set with Mus musculus [9], in the data set on Mus musculus [2] and in the data set on Mus musculus [4] was inactive. Further, the logP in [3] turned out to be 4.01. The Activity result in the data set on Mus musculus [6] is given as “Non-toxic”.

With `CCCc1nc2ccccc2c(=O)n1/N=C1/C(=O)Nc2ccccc21`, the Activity in the data set with Mus musculus [1] (route intraperitoneal) is 50%; in the data set on Mus musculus [9] (route intraperitoneal) it was 75%; in the data set with Mus musculus [2] (route intraperitoneal), 25%; in the data set with Mus musculus [5] (route intraperitoneal) it was 50%; in the data set with Mus musculus [6] it was “Non-toxic”. In data set [3], the logP turned out to be 3.23. Moreover, the result in the data set on Mus musculus [4] was inactive.

Take `CCCc1nc2ccccc2c(=O)n1/N=C/c1ccc(Oc2ccc(Cl)cc2)cc1`: the outcome with Mus musculus [1], in the data set with Mus musculus [2], with Mus musculus [4] and in the data set with Mus musculus [5] was inactive. Further, the Activity is 50% in the data set with Mus musculus [9] (route intraperitoneal) and “Non-toxic” in the data set on Mus musculus [6]. Moreover, in data set [3], the logP was 5.78.

`CCCc1nc2ccccc2c(=O)n1/N=C/c1ccc(Oc2ccc(Br)cc2)cc1`: the Activity is reported as 50% with Mus musculus [1] (route intraperitoneal), 50% with Mus musculus [9] (route intraperitoneal), 25% in the data set on Mus musculus [5] (route intraperitoneal) and “Non-toxic” in the data set on Mus musculus [6]. The outcome with Mus musculus [2] and with Mus musculus [4] was inactive. The same compound had a logP in data set [3] of 5.88.

As for `CCCc1nc2ccccc2c(=O)n1/N=C/c1ccc(Oc2ccc([N+](=O)[O-])cc2)cc1`, the outcome in the data set with Mus musculus [2], in the data set on Mus musculus [4] and in the data set with Mus musculus [5] was inactive. The logP in data set [3] was found to be 5.18. Besides, in the data set with Mus musculus [6], the Activity result was “Non-toxic”.

`Cc1nc2ccccc2c(=O)n1/N=C/c1ccc(Oc2ccc([N+](=O)[O-])cc2)cc1`: in data set [3], the logP stood at 4.01. Further, the outcome with Mus musculus [4] was inactive. In the data set with Mus musculus [6], the Activity result is given as “Non-toxic”.

Take `Cc1ccc(Oc2ccc(/C=N/n3c(-c4ccccc4)nc4ccccc4c3=O)cc2)cc1`: the result with Mus musculus [7] and in the data set on Mus musculus [8] was inactive. Further, the logP in [3] stood at 6.29.

As for `CCCc1nc2ccccc2c(=O)n1/N=C/c1ccc(Oc2ccc3ccccc3c2)cc1`, the Activity with Mus musculus [1] (route intraperitoneal) was 25%; with Mus musculus [9] (route intraperitoneal) it was 50%; in the data set with Mus musculus [5] (route intraperitoneal), 50%; with Mus musculus [6] it was “Non-toxic”. Also, the outcome in the data set with Mus musculus [2] and in the data set on Mus musculus [4] was inactive. The same compound gave a logP in data set [3] of 6.12.

On to `Cc1nc2ccccc2c(=O)n1/N=C1/C(=O)Nc2ccccc21`, for which the outcome with Mus musculus [1], in the data set with Mus musculus [9], with Mus musculus [2] and in the data set on Mus musculus [4] was inactive. Also, the logP in data set [3] was 2.23. Moreover, the Activity entry in the data set with Mus musculus [6] is reported as “Non-toxic”.

`O=c1c2ccccc2nc(-c2ccccc2)n1/N=C/c1ccc(Oc2ccc(Br)cc2)cc1` gave a logP in data set [3] of 6.39.

With `Cc1cc(Oc2ccc(/C=N/n3c(C)nc4ccccc4c3=O)cc2)ccc1Cl`, the Activity is reported as 25% in the data set with Mus musculus [1] (route intraperitoneal), 50% in the data set on Mus musculus [9] (route intraperitoneal), 50% in the data set on Mus musculus [5] (route intraperitoneal) and “Non-toxic” with Mus musculus [6]. For the same compound, the outcome with Mus musculus [2] and with Mus musculus [4] was inactive. The compound further showed a logP in data set [3] of 4.41.

Consider `O=c1c2ccccc2nc(-c2ccccc2)n1/N=C/c1ccc(Oc2ccc(F)cc2)cc1`, for which the Activity is reported as 25% with Mus musculus [1] (route intraperitoneal) and “Non-toxic” in the data set on Mus musculus [6]. Moreover, the result in the data set on Mus musculus [2] and with Mus musculus [4] was inactive. The logP in data set [3] was determined as 6.21.

Turning to `O=c1c2ccccc2nc(-c2ccccc2)n1/N=C/c1ccc(Oc2ccccc2)cc1`, the result in the data set with Mus musculus [7] and in the data set with Mus musculus [8] was inactive. Also, in data set [3], the logP was determined as 6.13.

For the compound `Cc1nc2ccccc2c(=O)n1/N=C/c1ccc(Oc2ccc3ccccc3c2)cc1`, the result in the data set with Mus musculus [1], with Mus musculus [9], in the data set with Mus musculus [2] and in the data set on Mus musculus [4] was inactive. Also, the logP in data set [3] was 5.22. Further, the Activity in the data set on Mus musculus [5] (route intraperitoneal) is reported as 50%; with Mus musculus [6] it was “Non-toxic”.

With `Cc1nc2ccccc2c(=O)n1/N=C/c1ccc(Oc2ccc(Cl)cc2)cc1`, the logP in data set [3] was 4.6.

In the case of `CCCc1nc2ccccc2c(=O)n1/N=C/c1ccc(Oc2ccc(C)cc2)cc1`, the outcome in the data set on Mus musculus [1], with Mus musculus [9], in the data set on Mus musculus [2] and with Mus musculus [4] was inactive. This compound had a logP in data set [3] of 5.45. For the same compound, the Activity in the data set on Mus musculus [5] (route intraperitoneal) is 50%; with Mus musculus [6] it was “Non-toxic”.

Take `O=c1c2ccccc2nc(-c2ccccc2)n1/N=C/c1ccc(Oc2ccc3c(c2)OCO3)cc1`: the outcome with Mus musculus [1], in the data set on Mus musculus [2], with Mus musculus [4] and in the data set on Mus musculus [5] was inactive. In addition, in [3], the logP turned out to be 6.01. The Activity result in the data set on Mus musculus [6] is reported as “Non-toxic”.

On to `Cc1nc2ccccc2c(=O)n1/N=C/c1ccc(Oc2ccc(F)cc2)cc1`, for which the values for the Activity with Mus musculus [1] (route intraperitoneal) and in the data set with Mus musculus [6] were 50% and “Non-toxic”, respectively. The result in the data set with Mus musculus [9] and in the data set with Mus musculus [4] was inactive. The compound also displayed a logP in [3] of 4.21.

For the compound `O=c1c2ccccc2nc(-c2ccccc2)n1/N=C/c1ccc(Oc2ccc3ccccc3c2)cc1`, the outcome in the data set on Mus musculus [7] and in the data set on Mus musculus [8] was inactive. Also, the logP in [3] came out at 6.53.

Take `CCCc1nc2ccccc2c(=O)n1/N=C/c1ccc(Oc2ccc3c(c2)OCO3)cc1`: the logP in data set [3] is 4.82.

As to `Cc1nc2ccccc2c(=O)n1/N=C/c1ccc(Oc2ccccc2)cc1`, the result in the data set on Mus musculus [1], in the data set with Mus musculus [9], with Mus musculus [2] and with Mus musculus [4] was inactive. The compound also registered a logP in data set [3] of 4.01. In addition, the Activity result in the data set with Mus musculus [6] is listed as “Non-toxic”.

For `Cc1ccc(Oc2ccc(/C=N/n3c(C)nc4ccccc4c3=O)cc2)cc1`, the Activity is given as 50% with Mus musculus [9] (route intraperitoneal), 25% in the data set on Mus musculus [2] (route intraperitoneal), 75% in the data set on Mus musculus [5] (route intraperitoneal) and “Non-toxic” in the data set on Mus musculus [6]. The compound further returned a logP in [3] of 4.32. The result in the data set with Mus musculus [4] was inactive.

Regarding `O=C1Nc2ccccc2/C1=N\n1c(-c2ccccc2)nc2ccccc2c1=O`, the outcome in the data set on Mus musculus [7] and in the data set on Mus musculus [8] was inactive. Moreover, the logP in data set [3] is 4.03.

Take `O=c1c2ccccc2nc(-c2ccccc2)n1/N=C/c1ccc(Oc2ccc([N+](=O)[O-])cc2)cc1`: the outcome in the data set with Mus musculus [7] and in the data set with Mus musculus [8] was inactive. The compound also returned a logP in data set [3] of 6.12.

Regarding `CCCc1nc2ccccc2c(=O)n1/N=C/c1ccc(Oc2ccccc2)cc1`, the outcome in the data set on Mus musculus [9], with Mus musculus [2] and in the data set on Mus musculus [4] was inactive. In data set [3], this compound came in with a logP of 5.2. Also, the Activity entry in the data set with Mus musculus [6] is reported as “Non-toxic”.
